Experimental data reported in ChEMBL document CHEMBL1154706, “Novel substituted and fused pyrrolizine derivatives: synthesis, anti-inflammatory and ulcerogenecity studies” (Eur J Med Chem, 2010).

Test system: Rattus norvegicus
Experiment: Gastrointestinal toxicity in albino rat assessed ulcer index at 39.23 […], po
Format: organism-based
Details: in vivo
Summary of the method: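 Adult albino rats of both sexes (120–150 g), five per group, fasted 20 h before dosing. Compounds given orally as a suspension in 1% Tween; controls received vehicle. Dosed on three consecutive days with fasting/feeding cycles, then killed on day 4. Stomach opened along the greater curvature and rinsed with saline. Red spots counted and severity scored 0–4. Ulcer index derived from % incidence/10, mean ulcer number and mean severity.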

Structure (SMILES) | UI
O=C(O)CCc1nc(=O)c2c3n(c(C(=O)Nc4ccccc4)c2[nH]1)CCC3 | 16.66
O=C(O)/C=C\c1nc(=O)c2c3n(c(C(=O)Nc4ccccc4)c2[nH]1)CCC3 | 17.46
Cc1ccc(NC(=O)c2c3[nH]c(/C=C\C(=O)O)nc(=O)c3c3n2CCC3)cc1 | 18.3
O=C(O)CCc1nc(=O)c2c3n(c(C(=O)Nc4ccc(Cl)cc4)c2[nH]1)CCC3 | 15.66
Cc1ccc(NC(=O)c2c3[nH]c(CCC(=O)O)nc(=O)c3c3n2CCC3)cc1 | 17.91
O=C(O)/C=C\c1nc(=O)c2c3n(c(C(=O)Nc4ccc(Cl)cc4)c2[nH]1)CCC3 | 17.09
Cc1ccc(NC(=O)c2c(NC(=O)C(C)c3cccc(C(=O)c4ccccc4)c3)c(C#N)c3n2CCC3)cc1 (racemic) | 3.6
Cc1ccc(NC(=O)c2c(NC(=O)C(C)c3ccc(CC(C)C)cc3)c(C#N)c3n2CCC3)cc1 (racemic) | 3.2
CC(C)Cc1ccc(C(C)C(=O)Nc2c(C#N)c3n(c2C(=O)Nc2ccc(Cl)cc2)CCC3)cc1 (racemic) | 0
CC(C(=O)Nc1c(C#N)c2n(c1C(=O)Nc1ccc(Cl)cc1)CCC2)c1cccc(C(=O)c2ccccc2)c1 (racemic) | 3.6
CC(C(=O)Nc1c(C#N)c2n(c1C(=O)Nc1ccccc1)CCC2)c1cccc(C(=O)c2ccccc2)c1 (racemic) | 0
CC(C)Cc1ccc(C(C)C(=O)Nc2c(C#N)c3n(c2C(=O)Nc2ccccc2)CCC3)cc1 (racemic) | 0
O=C(c1ccccc1)c1ccc2n1CCC2C(=O)O (stereo not drawn) [KETOROLAC] | 11.6
